For the experiment, the target named is Muscarinic acetylcholine receptor M1 (Homo sapiens) (UniProt P11229). Put plainly: potentiation of ACh at human M1 – CHO cells, calcium fluorescence, counter-screen for M4 PAM project, dose response (AID 588744). The conditions noted are these: CHO hM1 calcium mobilization, Fluo-4 fluorescence. A digest of the protocol:
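assay system = Fluo-4-loaded CHO cells expressing human M1 muscarinic receptor | probe or stimulus = acetylcholine at EC20, then acetylcholine at EC80 | timing = 144 s compound preincubation, EC80 ACh 86 s after EC20, 37 °C | signal = Fluo-4 calcium fluorescence | controls = maximal acetylcholine response at 1 mM as normalization reference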

The values below come from PubChem BioAssay AID588744 (Vanderbilt Specialized Chemistry Center, 2011).

One may read the EC50 as the concentration at which the effect is half-maximal.

The source made the active and inactive calls.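 Rule for the calls: active = compounds whose response rose with dose, given a half-maximal potency and peak effect versus acetylcholine; inactive = the rest.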

Chain of Muscarinic acetylcholine receptor M1 (Homo sapiens) (P11229 whole entry, looked up): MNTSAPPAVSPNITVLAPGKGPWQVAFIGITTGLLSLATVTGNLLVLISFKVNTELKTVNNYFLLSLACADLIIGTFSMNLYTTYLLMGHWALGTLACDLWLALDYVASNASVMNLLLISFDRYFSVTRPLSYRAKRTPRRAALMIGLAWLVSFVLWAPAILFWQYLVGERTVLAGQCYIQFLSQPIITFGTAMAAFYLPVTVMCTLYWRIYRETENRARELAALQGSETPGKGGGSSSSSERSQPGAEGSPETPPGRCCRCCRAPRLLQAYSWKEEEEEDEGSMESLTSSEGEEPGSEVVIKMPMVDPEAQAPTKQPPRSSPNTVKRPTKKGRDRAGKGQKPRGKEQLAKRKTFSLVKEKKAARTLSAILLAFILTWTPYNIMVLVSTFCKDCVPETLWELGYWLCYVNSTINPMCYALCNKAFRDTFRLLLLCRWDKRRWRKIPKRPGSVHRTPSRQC

Take `Cc1nc2sc(C(=O)NCc3ccncc3)c(N)c2c(C)c1Cl`: the “% ACh max response” value (at 45.3 µM (top of the series)) is “inactive”. With `Cc1nc2sc(C(=O)NCc3cccc(F)c3F)c(N)c2c(C)c1Cl`, where the note is “at 30 µM (top of the series)”, the “% ACh max response” value was “inactive”. For `Cc1nc2sc(C(=O)NCc3ccc4c(c3)OCO4)c(N)c2c(C)c1Cl`, under “at 36.8 µM (top of the series)”, the “% ACh max response” value was “inactive”.

With `Cc1nc2sc(C(=O)NCc3ccncn3)c(N)c2c(C)c1Cl`, the “% ACh max response” value (at 30 µM (top of the series)) was “inactive”. Regarding `Cc1nc2sc(C(=O)NCCc3ccncc3)c(N)c2c(C)c1Cl`, the “% ACh max response” value (at 30 µM (top of the series)) was “inactive”. As for `Cc1nc2sc(C(=O)NC3CC3)c(N)c2c(C)c1Cl`, the EC50 was 969 nM. For the molecule `Cc1nc2sc(C(=O)NCc3nccs3)c(N)c2c(C)c1Cl`, where the note is “at 30 µM (top of the series)”, the “% ACh max response” value is “inactive”. Take `Cc1nc2sc(C(=O)NCc3ccccc3)c(N)c2c(C)c1Cl`: where the note is “at 37.4 µM (top of the series)”, the “% ACh max response” value was “inactive”. Turning to `Cc1nc2sc(C(=O)NCc3cccnc3)c(N)c2c(C)c1Cl`, the “% ACh max response” value (at 45.3 µM (top of the series)) is “inactive”.
